T cruzi growth-1: T. cruzi proliferation inhibition. T. cruzi beta-gal in NIH3T3, GalScreen luminescence, 90 h. inhibition, % at 8.34 µM. 5.9% of 77,000 active. AID 624255;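 active means mean inhibition above about 93%, with at least 55% of replicates each passing it, limit read from the data, passing the limit was not always enough; inconclusive means only one of those two conditions holds; inactive means neither condition holds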
Pf Dd2 inh: blocks growth of Plasmodium falciparum Dd2 parasites. 2.3% of 94,000 active. P. falciparum Dd2 growth, SYBR Green, 72 h; stronger effect = lower value. activity change, % at 10 µM. AID 1159554; in the data active means activity change below about -80%; inconclusive means no clear call, values can overlap the other calls
IDH1 R132H inh: IDH1 R132H (human) inhibition; O75874; IDH1 R132H reductase, diaphorase/resazurin fluorescence, 60 min; inhibition, % at 10 µM; 0.18% of 70,000 active; AID 624101; in the data active means inhibition above about 34%; inconclusive means no clear call, values can overlap the other calls; inactive means below about 11%
GASC1 inh: KDM4C (human) demethylase inhibition; Q9H3R0; GST-KDM4C 2-372, H3K9me3 peptide, LANCE TR-FRET; inhibition, % at 12.5 µM; 0.15% of 96,000 active; AID 720574;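 active means mean replicate inhibition above about 25%, with at least 55% of replicates also reaching it, limit read from the data, passing the limit was not always enough; inconclusive means only one of those two conditions met; inactive means neither condition met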
Target sequence (Q9H3R0 2-372 limits assumed): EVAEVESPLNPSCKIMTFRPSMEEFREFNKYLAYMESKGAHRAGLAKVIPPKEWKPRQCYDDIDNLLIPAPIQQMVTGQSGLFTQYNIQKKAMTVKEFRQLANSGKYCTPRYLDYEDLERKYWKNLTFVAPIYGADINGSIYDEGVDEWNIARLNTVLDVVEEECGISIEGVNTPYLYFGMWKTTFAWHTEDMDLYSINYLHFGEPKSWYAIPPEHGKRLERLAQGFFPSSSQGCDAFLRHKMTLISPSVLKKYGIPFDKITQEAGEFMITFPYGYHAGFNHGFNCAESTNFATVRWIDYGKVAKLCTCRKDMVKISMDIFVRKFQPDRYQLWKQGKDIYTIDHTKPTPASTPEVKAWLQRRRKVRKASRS
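Assay system: GST-GASC-1 enzyme fragment 2-372 | Amount: 10 nM enzyme | Medium: HEPES buffer, pH 7.5, plus ascorbate | Reagent: H3K9me3 peptide substrate, Fe(II), 2-oxoglutarate | Doses: Single-point compound screen | Incubation: 30 min demethylation and 1 h detection at room temperature | Measured by: LANCE TR-FRET, excitation 340 nm, emissions 618 and 671 nm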
T cruzi growth-2: blocks T. cruzi growth in NIH3T3 host cells; shares compounds with T cruzi growth-1; T. cruzi beta-gal in NIH3T3, GalScreen luminescence, 90 h; inhibition, % at 8.35 µM; 72% of 5,600 active; AID 651739;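 active means mean replicate inhibition above about 95% and at least 55% of replicates individually reaching it, limit read from the data; inconclusive means only one of the two criteria is met; inactive means neither criterion is met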
T cruzi growth-3: Trypanosoma cruzi proliferation inhibition; shares compounds with T cruzi growth-1; T. cruzi beta-gal in NIH3T3, GalScreen luminescence, 90 h; inhibition, % at 2.09 µM; 21% of 5,600 active; AID 651740;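 active means mean inhibition above about 95%, with at least 55% of replicates also reaching it, limit read from the data; inconclusive means meets just one of the two conditions; inactive means meets neither condition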
3T3 cytotox: cytotoxicity in mouse NIH/3T3 fibroblasts | shares compounds with T cruzi growth-1 | NIH/3T3 viability, CellTiter-Glo ATP luminescence, 90 h | cytotoxicity (signal decrease), % at 8.35 µM | 14% of 5,600 active | AID 651742;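 active means mean signal decrease across replicates above about 35% based on untreated-well scatter, with enough replicates individually passing, limit read from the data; inconclusive means no rule stated though some were filed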
3T3 cytotox 2: kills mouse NIH/3T3 fibroblasts; AID 651744; inhibition, % at 24.9 µM; NIH/3T3 viability, CellTiter-Glo ATP luminescence, 90 h; 56% of 5,600 active; shares compounds with T cruzi growth-1;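 active means mean loss of cell viability signal at or above a set limit, and enough replicates individually reaching it; inconclusive means meets only the mean limit or only the replicate share; inactive means meets neither condition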
Hits are given with their value; – = inactive; ? = inconclusive; · = no result shown. Rows were chosen to be rich in hits. Some 5.9% of all compounds tested hit in one or more screens of this group.

SMILES | T cruzi growth-1 | Pf Dd2 inh | IDH1 R132H inh | GASC1 inh | T cruzi growth-2 | T cruzi growth-3 | 3T3 cytotox | 3T3 cytotox 2
COc1cccc(NC(=O)N(C)C[C@H]2Oc3cc(C#CC4(O)CCCC4)ccc3S(=O)(=O)N([C@H](C)CO)C[C@@H]2C)c1 | · | – | · | – | · | · | · | ·
Cc1noc(C)c1S(=O)(=O)N(C)C[C@@H]1OCCCC[C@@H](C)Oc2ccc(NS(=O)(=O)c3ccc(F)cc3)cc2C(=O)N([C@H](C)CO)C[C@H]1C | ? | – | – | – | – | – | – | –
C[C@H](CO)N1C[C@H](C)[C@H](CN(C)Cc2ccc(Oc3ccccc3)cc2)Oc2c(NC(=O)NC3CCCCC3)cccc2C1=O | ? | – | · | – | 100 | 105 | ? | 52
C[C@@H]1CN([C@H](C)CO)C(=O)c2cc(NC(=O)Nc3ccccc3)ccc2O[C@@H](C)CCCCO[C@@H]1CN(C)CC1CCCCC1 | – | ? | – | – | · | · | · | ·
O=C(N[C@H]1CC[C@@H](CCn2cc(-c3ccccc3F)nn2)O[C@H]1CO)c1ccc2c(c1)OCO2 | 111.9 | – | – | – | – | – | – | –
COc1ccc(NC(=O)N2CCCCN3[C@H](CO)[C@@H](c4ccc(C5=CCCCC5)cc4)[C@H]3C2)cc1 | 117 | – | · | – | 105 | – | – | 105
O=C(C[C@@H]1CC[C@H]2[C@@H](COC[C@@H](O)CN2S(=O)(=O)c2ccccc2)O1)Nc1ccc(-c2ccccc2)cc1 | 97 | – | · | – | 106 | – | – | 92
CCC(Sc1nncn1C)C(=O)Nc1ccc([N+](=O)[O-])cc1 (stereo not given) | · | · | – | · | · | · | · | ·
COc1cccc(-c2ccc([C@H]3[C@H](CO)N4CCCCN(Cc5cncnc5)C[C@@H]34)cc2)c1 | – | – | · | – | · | · | · | ·
CC(C(=O)Nc1cccc(Br)c1)N(c1ccc(Cl)cc1)S(C)(=O)=O (stereo not given) | · | · | – | · | · | · | · | ·
C[C@H]1CCCCO[C@H](CN(C)Cc2ccncc2)[C@@H](C)CN([C@@H](C)CO)C(=O)c2cc(NC(=O)CCCN(C)C)ccc2O1 | 99 | – | – | – | – | – | – | –
COc1ccc(CN(C)C[C@H]2Oc3ccc(NS(=O)(=O)c4c(C)noc4C)cc3CC(=O)N([C@@H](C)CO)C[C@H]2C)cc1 | – | – | · | – | · | · | · | ·
Cn1c(SCC(=O)Nc2ccccc2)nc2sc3c(c2c1=O)CCC3 | · | · | – | · | · | · | · | ·
COc1ccc(CN(C)C[C@H]2Oc3ccc(NS(=O)(=O)c4c(C)noc4C)cc3CC(=O)N([C@H](C)CO)C[C@@H]2C)cc1 | 106 | – | – | – | – | – | – | –
O=C(NC1CCCC1)N1CCCCN2[C@H](CO)[C@H](c3ccc(/C=C/c4ccccc4)cc3)[C@H]2C1 | 110 | – | · | – | 100 | 117 | – | 104
C[C@H]1CN([C@@H](C)CO)S(=O)(=O)c2ccc(-c3ccccc3F)cc2O[C@@H]1CN(C)Cc1cccnc1 | 105.2 | – | – | – | 106.6 | 103.7 | 35.7 | 100.1
COc1cc(-c2nc3ccccc3s2)cc(Br)c1OCC(N)=O | · | · | – | · | · | · | · | ·
COc1ccc(-c2nc3ccccc3s2)cc1NC(=O)COc1ccc(Cl)cc1Cl | · | · | – | · | · | · | · | ·
COC(=O)Nc1sc(C)c(C)c1C(=O)NCc1cccnc1 | · | · | – | · | · | · | · | ·
COc1ccc(CN(C)C[C@H]2OCCCC[C@@H](C)Oc3ccc(NS(=O)(=O)c4ccccc4)cc3C(=O)N([C@H](C)CO)C[C@H]2C)cc1 | – | – | · | – | · | · | · | ·
O=C(Nc1ccc(F)cc1)N1CCCCN2[C@@H](CO)[C@@H](c3ccc(C#CC4CC4)cc3)[C@@H]2C1 | 97.3 | – | · | – | 97.9 | 106.6 | 118.7 | 106.1
CCCCCCNC(=O)Nc1ccc(S(=O)(=O)Nc2ccc(CCNCC(O)COc3ccc(O)cc3)cc2)cc1 (stereo not given) | · | · | – | · | · | · | · | ·
COc1cccc(-c2ccc3c(c2)O[C@H](CN(C)C(=O)C2CCCCC2)[C@@H](C)CN([C@H](C)CO)S3(=O)=O)c1 | 99 | – | – | – | 101 | – | – | 43
COc1ccc(S(=O)(=O)N2CCCCN3[C@H](C2)[C@H](c2ccc(C4=CCCCC4)cc2)[C@@H]3CO)cc1 | 117 | – | · | · | ? | – | – | 27
Cc1cccc(S(=O)(=O)N2C[C@@H](O)COC[C@@H]3O[C@@H](CC(=O)Nc4ccc(-c5ccccc5)cc4)CC[C@H]32)c1 | – | – | · | – | · | · | · | ·
SMILES | T cruzi growth-1 | Pf Dd2 inh | IDH1 R132H inh | GASC1 inh | T cruzi growth-2 | T cruzi growth-3 | 3T3 cytotox | 3T3 cytotox 2
Cc1noc(C)c1S(=O)(=O)N(C)C[C@H]1OCCCC[C@H](C)Oc2ccc(NC(=O)Nc3cccc4ccccc34)cc2C(=O)N([C@H](C)CO)C[C@@H]1C | 116 | – | · | – | 101 | – | – | 35
COc1ccc(CN2C[C@@H](C)[C@H](OC)CN(C)C(=O)c3cc(NC(=O)c4nc5ccccc5s4)ccc3OC[C@@H]2C)cc1 | · | – | – | – | · | · | · | ·
O=C(NC[C@H]1[C@H](c2ccccc2)[C@@H](CO)N1C(=O)C1CC1)NC1CCCC1 | 117 | – | · | – | – | – | – | –
Cc1cccc(-c2ccc([C@H]3[C@H]4CN(S(=O)(=O)c5cccs5)CCCCN4[C@H]3CO)cc2)c1 | 107 | – | · | – | 103 | 99 | – | 46
Cc1noc(C)c1NC(=O)N(C)C[C@@H]1Oc2c(NS(=O)(=O)c3c(C)noc3C)cccc2C(=O)N([C@@H](C)CO)C[C@@H]1C | – | – | · | – | · | · | · | ·
C[C@@H]1CN([C@@H](C)CO)S(=O)(=O)c2ccc(C#CC3CC3)cc2O[C@H]1CN(C)C(=O)c1ccccc1 | ? | – | – | – | ? | – | – | 48.0
C[C@@H]1CCCCO[C@@H](CN(C)S(=O)(=O)c2ccc(F)cc2)[C@@H](C)CN([C@@H](C)CO)C(=O)c2cc(NS(=O)(=O)c3ccc(Cl)cc3)ccc2O1 | 103 | – | – | – | 103 | – | – | 53
COc1ccc(C(=O)Nc2ccc(Cc3ccc(NC(=O)c4ccc(OC)cc4)c(O)c3)cc2O)cc1 | · | · | – | · | · | · | · | ·
CCC1(CC)Cc2ccccc2-c2[nH]c(=S)n(Cc3ccccc3)c(=O)c21 | · | · | – | · | · | · | · | ·
CO[C@@H]1CN(C)C(=O)c2cc(NC(=O)c3ccc(-c4ccccc4)cc3)ccc2OC[C@H](C)NC[C@@H]1C | · | – | – | – | · | · | · | ·
Cc1ccc(S(=O)(=O)N(C)C[C@H]2Oc3c(cccc3N(C)C)C(=O)N([C@@H](C)CO)C[C@H]2C)cc1 | 102 | – | · | – | – | – | – | –
COc1cccc(C#Cc2ccc([C@H]3[C@H](C#N)N(C(=O)C4CC4)[C@H]3CO)cc2)c1 | 104 | – | · | – | 106 | – | – | 42
C[C@@H]1CCCCO[C@@H](CN(C)S(=O)(=O)c2ccccc2)[C@H](C)CN([C@@H](C)CO)C(=O)c2cc(NC(=O)Nc3ccc(F)cc3)ccc2O1 | 104 | – | – | – | 107 | – | – | –
